The source made the active and inactive calls.
Assays:
[1] = target: Proto-oncogene tyrosine-protein kinase Src (Homo sapiens) (UniProt P12931); assay: Inhibition of SRC at 10 uM
[2] = tested on: Serine/threonine-protein kinase B-raf (Homo sapiens), P15056 [V600E]; assay: Inhibition of B-Raf V600E mutant at 10 uM
[3] = target: Casein kinase II subunit alpha (Homo sapiens) (UniProt P68400); assay: Inhibition of CK2alpha1 at 10 uM
[4] = target: Insulin receptor (Homo sapiens) (UniProt P06213); assay: Inhibition of INSR at 10 uM
Insulin receptor (Homo sapiens), sequence (P06213 28-758 limits assumed): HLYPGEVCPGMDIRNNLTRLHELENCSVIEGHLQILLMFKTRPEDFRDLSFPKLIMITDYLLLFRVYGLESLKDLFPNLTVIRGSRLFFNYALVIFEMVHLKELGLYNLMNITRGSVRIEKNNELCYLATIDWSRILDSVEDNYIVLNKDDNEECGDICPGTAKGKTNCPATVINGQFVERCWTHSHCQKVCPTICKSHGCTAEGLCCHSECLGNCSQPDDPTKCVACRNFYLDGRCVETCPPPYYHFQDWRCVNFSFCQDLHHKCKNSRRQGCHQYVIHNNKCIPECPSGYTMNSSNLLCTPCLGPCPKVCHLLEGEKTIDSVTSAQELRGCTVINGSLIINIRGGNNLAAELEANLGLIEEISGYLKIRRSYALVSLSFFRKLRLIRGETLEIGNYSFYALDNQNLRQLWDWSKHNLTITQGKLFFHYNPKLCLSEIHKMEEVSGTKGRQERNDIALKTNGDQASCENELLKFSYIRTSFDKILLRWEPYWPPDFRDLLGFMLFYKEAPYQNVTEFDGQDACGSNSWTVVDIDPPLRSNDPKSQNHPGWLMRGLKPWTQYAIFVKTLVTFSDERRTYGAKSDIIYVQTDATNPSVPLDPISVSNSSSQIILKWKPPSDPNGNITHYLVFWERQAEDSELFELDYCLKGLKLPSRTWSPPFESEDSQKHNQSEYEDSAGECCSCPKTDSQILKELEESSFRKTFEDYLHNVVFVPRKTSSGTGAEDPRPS
Insulin receptor (Homo sapiens), sequence (P06213 763-1382 limits assumed): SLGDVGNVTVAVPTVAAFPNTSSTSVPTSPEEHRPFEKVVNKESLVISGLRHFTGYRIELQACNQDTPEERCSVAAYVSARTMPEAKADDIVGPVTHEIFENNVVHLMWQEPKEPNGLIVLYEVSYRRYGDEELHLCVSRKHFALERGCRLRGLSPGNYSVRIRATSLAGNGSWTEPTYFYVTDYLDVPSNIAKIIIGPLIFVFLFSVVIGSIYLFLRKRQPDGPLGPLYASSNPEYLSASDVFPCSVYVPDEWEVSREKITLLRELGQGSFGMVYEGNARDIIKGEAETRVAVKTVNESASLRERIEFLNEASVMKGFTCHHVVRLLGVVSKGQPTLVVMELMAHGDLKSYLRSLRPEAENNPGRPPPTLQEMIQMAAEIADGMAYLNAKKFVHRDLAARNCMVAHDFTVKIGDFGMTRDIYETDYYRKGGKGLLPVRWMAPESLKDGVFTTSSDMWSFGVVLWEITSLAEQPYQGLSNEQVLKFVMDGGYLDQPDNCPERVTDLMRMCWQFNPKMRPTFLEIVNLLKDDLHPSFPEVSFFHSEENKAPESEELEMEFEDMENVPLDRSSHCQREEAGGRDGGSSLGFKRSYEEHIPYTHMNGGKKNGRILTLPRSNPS

[5] = target: Hepatocyte growth factor receptor (Homo sapiens) (UniProt P08581); assay: Inhibition of MET at 10 uM
Hepatocyte growth factor receptor (Homo sapiens), sequence (P08581 whole entry): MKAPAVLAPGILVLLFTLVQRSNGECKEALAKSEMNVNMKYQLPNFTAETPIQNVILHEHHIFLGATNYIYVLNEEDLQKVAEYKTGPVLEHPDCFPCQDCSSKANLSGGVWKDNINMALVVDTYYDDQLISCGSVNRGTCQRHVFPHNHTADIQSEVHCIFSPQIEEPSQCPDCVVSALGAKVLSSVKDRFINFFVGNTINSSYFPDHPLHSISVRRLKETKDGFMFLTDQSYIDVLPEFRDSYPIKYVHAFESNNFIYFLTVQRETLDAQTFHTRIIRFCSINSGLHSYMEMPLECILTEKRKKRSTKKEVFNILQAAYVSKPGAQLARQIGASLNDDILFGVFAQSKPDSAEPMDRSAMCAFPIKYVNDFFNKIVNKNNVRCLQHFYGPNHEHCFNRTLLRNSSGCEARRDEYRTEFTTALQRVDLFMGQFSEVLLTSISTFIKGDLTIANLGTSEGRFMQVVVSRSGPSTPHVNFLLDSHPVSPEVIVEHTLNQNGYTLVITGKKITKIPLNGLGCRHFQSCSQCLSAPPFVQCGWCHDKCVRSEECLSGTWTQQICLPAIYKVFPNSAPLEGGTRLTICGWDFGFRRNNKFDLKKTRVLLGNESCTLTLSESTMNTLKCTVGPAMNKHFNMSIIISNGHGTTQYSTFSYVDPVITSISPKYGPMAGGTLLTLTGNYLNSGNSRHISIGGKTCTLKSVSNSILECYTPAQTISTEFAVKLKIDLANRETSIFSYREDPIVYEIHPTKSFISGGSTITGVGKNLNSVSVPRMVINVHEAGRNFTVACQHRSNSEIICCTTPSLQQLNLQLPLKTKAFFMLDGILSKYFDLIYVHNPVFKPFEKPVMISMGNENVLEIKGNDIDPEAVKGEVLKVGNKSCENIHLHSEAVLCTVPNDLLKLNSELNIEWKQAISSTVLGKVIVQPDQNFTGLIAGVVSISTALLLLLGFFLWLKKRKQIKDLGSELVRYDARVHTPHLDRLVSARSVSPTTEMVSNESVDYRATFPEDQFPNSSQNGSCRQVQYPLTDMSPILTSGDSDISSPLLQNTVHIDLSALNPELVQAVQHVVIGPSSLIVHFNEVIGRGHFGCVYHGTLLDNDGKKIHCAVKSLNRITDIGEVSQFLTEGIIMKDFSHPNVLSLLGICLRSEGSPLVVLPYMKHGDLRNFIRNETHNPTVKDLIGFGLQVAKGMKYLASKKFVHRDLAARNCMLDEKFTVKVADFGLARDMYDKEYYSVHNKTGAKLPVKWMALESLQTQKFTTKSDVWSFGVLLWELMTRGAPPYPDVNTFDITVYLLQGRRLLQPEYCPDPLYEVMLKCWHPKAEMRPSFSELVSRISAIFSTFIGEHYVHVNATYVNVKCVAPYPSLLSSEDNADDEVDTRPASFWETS

[6] = target: T1, Serine/threonine-protein kinase PLK4 (Homo sapiens) (UniProt O00444); assay: Inhibition of SAK at 10 uM
T1 sequence (whole entry): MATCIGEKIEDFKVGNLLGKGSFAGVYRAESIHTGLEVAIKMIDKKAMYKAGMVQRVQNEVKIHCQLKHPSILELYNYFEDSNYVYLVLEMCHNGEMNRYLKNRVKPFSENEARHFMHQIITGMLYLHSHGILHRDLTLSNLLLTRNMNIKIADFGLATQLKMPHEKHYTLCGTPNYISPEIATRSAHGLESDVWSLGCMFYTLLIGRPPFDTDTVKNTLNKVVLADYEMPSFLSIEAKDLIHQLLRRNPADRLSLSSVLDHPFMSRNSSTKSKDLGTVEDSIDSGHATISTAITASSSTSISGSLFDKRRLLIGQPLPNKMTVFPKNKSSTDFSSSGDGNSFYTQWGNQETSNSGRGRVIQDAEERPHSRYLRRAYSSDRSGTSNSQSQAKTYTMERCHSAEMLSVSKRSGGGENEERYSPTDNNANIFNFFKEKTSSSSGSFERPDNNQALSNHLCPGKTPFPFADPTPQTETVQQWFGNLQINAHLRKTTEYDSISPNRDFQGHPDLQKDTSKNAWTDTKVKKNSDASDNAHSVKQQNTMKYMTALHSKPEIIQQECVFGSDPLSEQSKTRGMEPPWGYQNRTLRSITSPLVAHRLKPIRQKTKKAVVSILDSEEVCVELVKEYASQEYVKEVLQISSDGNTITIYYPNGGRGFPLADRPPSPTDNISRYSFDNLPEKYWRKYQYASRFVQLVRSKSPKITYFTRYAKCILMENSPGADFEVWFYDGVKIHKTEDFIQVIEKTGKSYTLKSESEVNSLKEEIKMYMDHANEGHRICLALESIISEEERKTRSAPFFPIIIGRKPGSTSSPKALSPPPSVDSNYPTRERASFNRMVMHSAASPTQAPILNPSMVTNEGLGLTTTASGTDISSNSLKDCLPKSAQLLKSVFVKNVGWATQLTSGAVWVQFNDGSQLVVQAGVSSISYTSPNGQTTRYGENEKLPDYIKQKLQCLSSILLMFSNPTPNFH

[7] = target: Serine/threonine-protein kinase PLK1 (Homo sapiens) (UniProt P53350); assay: Inhibition of PLK1 at 10 uM
[8] = target: Aurora kinase B (Homo sapiens) (UniProt Q96GD4); assay: Inhibition of Aurora B at 10 uM
[9] = target: BDNF/NT-3 growth factors receptor (Homo sapiens) (UniProt Q16620); assay: Inhibition of TRKB at 10 uM
BDNF/NT-3 growth factors receptor (Homo sapiens), sequence (Q16620 32-822 limits assumed): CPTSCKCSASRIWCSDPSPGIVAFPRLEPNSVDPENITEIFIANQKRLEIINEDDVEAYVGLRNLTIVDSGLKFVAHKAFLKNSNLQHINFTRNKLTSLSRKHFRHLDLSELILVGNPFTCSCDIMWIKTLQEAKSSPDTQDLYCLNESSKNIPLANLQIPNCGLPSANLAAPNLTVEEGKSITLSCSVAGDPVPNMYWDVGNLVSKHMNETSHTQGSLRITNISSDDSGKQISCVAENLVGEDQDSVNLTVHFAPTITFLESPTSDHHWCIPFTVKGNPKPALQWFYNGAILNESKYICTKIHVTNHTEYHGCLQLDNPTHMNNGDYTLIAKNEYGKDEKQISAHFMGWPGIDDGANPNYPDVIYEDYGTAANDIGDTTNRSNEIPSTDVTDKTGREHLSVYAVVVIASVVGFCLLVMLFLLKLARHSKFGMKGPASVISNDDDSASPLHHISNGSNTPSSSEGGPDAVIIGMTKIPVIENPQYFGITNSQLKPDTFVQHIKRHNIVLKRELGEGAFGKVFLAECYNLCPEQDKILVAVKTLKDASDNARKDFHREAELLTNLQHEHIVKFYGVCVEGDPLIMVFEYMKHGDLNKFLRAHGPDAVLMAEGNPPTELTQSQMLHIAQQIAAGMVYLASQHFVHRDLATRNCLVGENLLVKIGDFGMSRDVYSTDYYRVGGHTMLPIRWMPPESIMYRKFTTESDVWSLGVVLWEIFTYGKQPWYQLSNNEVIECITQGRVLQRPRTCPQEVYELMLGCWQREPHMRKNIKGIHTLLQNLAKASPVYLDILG

[10] = Inhibition of p38 assessed as rate of ATF-2 phosphorylation by immunosorbent non-radioactive enzyme assay
Method in brief: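 p38α MAP kinase ELISA-type (immunosorbent, non-radioactive) assay. Enzyme was incubated with ATP at 100 µM, ATF-2 as substrate, and test compound at 10^-5 to 10^-8 M. Activity was read as the rate of ATF-2 phosphorylation. SB203580 served as the reference inhibitor.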

[11] = target: Serine/threonine-protein kinase N1 (Homo sapiens) (UniProt Q16512); assay: Inhibition of PRK1 at 10 uM
Serine/threonine-protein kinase N1 (Homo sapiens), sequence (Q16512 2-942 limits assumed): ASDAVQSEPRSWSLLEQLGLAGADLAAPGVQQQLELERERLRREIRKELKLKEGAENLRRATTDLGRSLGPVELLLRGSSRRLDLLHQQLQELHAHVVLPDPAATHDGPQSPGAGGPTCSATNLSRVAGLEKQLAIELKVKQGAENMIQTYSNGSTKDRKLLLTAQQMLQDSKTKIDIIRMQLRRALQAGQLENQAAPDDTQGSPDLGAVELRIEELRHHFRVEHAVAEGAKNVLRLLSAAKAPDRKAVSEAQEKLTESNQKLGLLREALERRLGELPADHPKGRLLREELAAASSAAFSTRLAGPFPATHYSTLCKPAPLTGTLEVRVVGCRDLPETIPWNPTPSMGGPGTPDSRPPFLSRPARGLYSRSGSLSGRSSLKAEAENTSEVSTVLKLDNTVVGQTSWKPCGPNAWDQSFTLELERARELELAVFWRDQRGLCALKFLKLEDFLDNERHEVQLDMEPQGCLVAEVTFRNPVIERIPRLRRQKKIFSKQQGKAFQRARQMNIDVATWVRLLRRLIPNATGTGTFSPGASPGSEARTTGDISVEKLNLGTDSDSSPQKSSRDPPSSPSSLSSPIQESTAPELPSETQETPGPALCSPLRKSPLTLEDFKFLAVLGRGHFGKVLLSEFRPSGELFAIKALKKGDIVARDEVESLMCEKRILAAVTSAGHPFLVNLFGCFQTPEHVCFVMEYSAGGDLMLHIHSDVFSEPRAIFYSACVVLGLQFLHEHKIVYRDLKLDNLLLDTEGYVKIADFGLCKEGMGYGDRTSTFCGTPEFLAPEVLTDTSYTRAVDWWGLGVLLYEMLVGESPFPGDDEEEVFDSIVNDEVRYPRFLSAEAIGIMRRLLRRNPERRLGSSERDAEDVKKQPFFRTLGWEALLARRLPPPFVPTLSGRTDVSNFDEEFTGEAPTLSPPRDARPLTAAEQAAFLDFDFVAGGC

[12] = target: Tyrosine-protein kinase receptor UFO (Homo sapiens) (UniProt P30530); assay: Inhibition of AXL at 10 uM
[13] = target: Vascular endothelial growth factor receptor 2 (Homo sapiens) (UniProt P35968); assay: Inhibition of VGFR2 at 10 uM
[14] = target: Focal adhesion kinase 1 (Homo sapiens) (UniProt Q05397); assay: Inhibition of FAK at 10 uM
[15] = target: Insulin-like growth factor 1 receptor (Homo sapiens) (UniProt P08069); assay: Inhibition of IGF1R at 10 uM
[16] = target: RAC-alpha serine/threonine-protein kinase (Homo sapiens) (UniProt P31749); assay: Inhibition of AKT1 at 10 uM
[17] = target: T2, NUAK family SNF1-like kinase 1 (Homo sapiens) (UniProt O60285); assay: Inhibition of ARK5 at 10 uM
T2 sequence (whole entry): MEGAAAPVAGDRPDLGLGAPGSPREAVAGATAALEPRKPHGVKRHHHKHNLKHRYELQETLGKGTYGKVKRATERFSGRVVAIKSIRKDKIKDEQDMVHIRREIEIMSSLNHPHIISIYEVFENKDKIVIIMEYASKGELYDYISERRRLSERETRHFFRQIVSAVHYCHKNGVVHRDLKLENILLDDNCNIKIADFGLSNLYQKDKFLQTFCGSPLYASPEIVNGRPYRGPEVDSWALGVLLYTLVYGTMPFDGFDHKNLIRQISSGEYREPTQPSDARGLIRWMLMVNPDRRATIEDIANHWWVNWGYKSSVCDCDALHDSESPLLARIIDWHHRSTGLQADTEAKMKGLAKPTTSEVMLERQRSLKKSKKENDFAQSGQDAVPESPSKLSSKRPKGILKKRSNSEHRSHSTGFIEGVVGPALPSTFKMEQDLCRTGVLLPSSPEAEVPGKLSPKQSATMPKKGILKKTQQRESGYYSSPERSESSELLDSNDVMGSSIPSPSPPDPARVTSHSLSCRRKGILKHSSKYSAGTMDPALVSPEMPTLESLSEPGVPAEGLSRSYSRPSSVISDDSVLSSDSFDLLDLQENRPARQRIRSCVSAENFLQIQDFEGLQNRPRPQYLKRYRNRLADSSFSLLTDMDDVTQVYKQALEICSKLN

Proto-oncogene tyrosine-protein kinase Src (Homo sapiens), sequence (P12931 2-536 limits assumed): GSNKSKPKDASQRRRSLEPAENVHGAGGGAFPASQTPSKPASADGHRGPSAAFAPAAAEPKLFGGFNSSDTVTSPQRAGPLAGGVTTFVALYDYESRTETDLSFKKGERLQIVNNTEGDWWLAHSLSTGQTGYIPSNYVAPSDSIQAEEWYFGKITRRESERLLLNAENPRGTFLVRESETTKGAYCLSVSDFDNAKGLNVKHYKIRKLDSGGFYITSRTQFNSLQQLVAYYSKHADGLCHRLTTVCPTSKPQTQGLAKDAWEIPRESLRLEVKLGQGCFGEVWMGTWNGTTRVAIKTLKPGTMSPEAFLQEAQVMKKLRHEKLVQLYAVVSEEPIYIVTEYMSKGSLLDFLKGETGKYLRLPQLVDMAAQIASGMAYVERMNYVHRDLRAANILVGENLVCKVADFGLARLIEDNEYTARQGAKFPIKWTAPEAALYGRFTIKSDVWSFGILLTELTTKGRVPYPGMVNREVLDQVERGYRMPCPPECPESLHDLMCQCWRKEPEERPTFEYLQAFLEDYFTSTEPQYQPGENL

Nc1ccccc1Nc1ccc2c(c1)C(=O)Cc1ccccc1C2
inactive: inhibition [1] | inhibition [2] | inhibition [3] | inhibition [4] | inhibition [5] | inhibition [6] | inhibition [7] | inhibition [8] | inhibition [9] | inhibition [11] | inhibition [12] | inhibition [13] | inhibition [14] | inhibition [15] | inhibition [16] | inhibition [17]
4010 nM: IC50 [10]

Nc1cc(F)ccc1Nc1ccc2c(c1)Cc1ccccc1CC2=O
1720 nM: IC50 [10]
inactive: inhibition [1] | inhibition [2] | inhibition [3] | inhibition [4] | inhibition [5] | inhibition [6] | inhibition [7] | inhibition [8] | inhibition [9] | inhibition [11] | inhibition [12] | inhibition [13] | inhibition [14] | inhibition [15] | inhibition [16] | inhibition [17]

Nc1cc(F)ccc1Nc1ccc2c(c1)CC(=O)c1ccccc1C2
980 nM: IC50 [10]
inactive: inhibition [1] | inhibition [2] | inhibition [3] | inhibition [4] | inhibition [5] | inhibition [6] | inhibition [7] | inhibition [8] | inhibition [9] | inhibition [11] | inhibition [12] | inhibition [13] | inhibition [14] | inhibition [15] | inhibition [16] | inhibition [17]

O=C1Cc2ccc(Nc3ccccc3)cc2Cc2ccccc21
inactive: inhibition [1] | inhibition [2] | inhibition [3] | inhibition [4] | inhibition [5] | inhibition [6] | inhibition [7] | inhibition [8] | inhibition [9] | inhibition [11] | inhibition [12] | inhibition [13] | inhibition [14] | inhibition [15] | inhibition [16] | inhibition [17]
3210 nM: IC50 [10]

Nc1ccccc1Nc1ccc2c(c1)Cc1ccccc1CC2=O
inactive: inhibition [1] | inhibition [2] | inhibition [3] | inhibition [4] | inhibition [5] | inhibition [6] | inhibition [7] | inhibition [8] | inhibition [9] | inhibition [11] | inhibition [12] | inhibition [13] | inhibition [14] | inhibition [15] | inhibition [16] | inhibition [17]
990 nM: IC50 [10]

Nc1ccccc1Nc1ccc2c(c1)Cc1ccccc1C(=O)C2
inactive: inhibition [1] | inhibition [2] | inhibition [3] | inhibition [4] | inhibition [5] | inhibition [6] | inhibition [7] | inhibition [8] | inhibition [9] | inhibition [11] | inhibition [12] | inhibition [13] | inhibition [14] | inhibition [15] | inhibition [16] | inhibition [17]
1930 nM: IC50 [10]

O=C1Cc2ccccc2Cc2cc(Nc3ccccc3)ccc21
inactive: inhibition [1] | inhibition [2] | inhibition [3] | inhibition [4] | inhibition [5] | inhibition [6] | inhibition [7] | inhibition [8] | inhibition [9] | inhibition [11] | inhibition [12] | inhibition [13] | inhibition [14] | inhibition [15] | inhibition [16] | inhibition [17]
1750 nM: IC50 [10]

Nc1ccccc1Nc1ccc2c(c1)CC(=O)c1ccccc1C2
inactive: inhibition [1] | inhibition [2] | inhibition [3] | inhibition [4] | inhibition [5] | inhibition [6] | inhibition [7] | inhibition [8] | inhibition [9] | inhibition [11] | inhibition [12] | inhibition [13] | inhibition [14] | inhibition [15] | inhibition [16] | inhibition [17]
2100 nM: IC50 [10]

Nc1cc(F)ccc1Nc1ccc2c(c1)Cc1ccccc1C(=O)C2
3820 nM: IC50 [10]
inactive: inhibition [1] | inhibition [2] | inhibition [3] | inhibition [4] | inhibition [5] | inhibition [6] | inhibition [7] | inhibition [8] | inhibition [9] | inhibition [11] | inhibition [12] | inhibition [13] | inhibition [14] | inhibition [15] | inhibition [16] | inhibition [17]

O=C1Cc2ccccc2Cc2cc(Nc3ccc(F)cc3F)ccc21
1510 nM: IC50 [10]
inactive: inhibition [1] | inhibition [2] | inhibition [3] | inhibition [4] | inhibition [5] | inhibition [6] | inhibition [7] | inhibition [8] | inhibition [9] | inhibition [11] | inhibition [12] | inhibition [13] | inhibition [14] | inhibition [15] | inhibition [16] | inhibition [17]

Reference: ChEMBL document CHEMBL1157789, “Design, synthesis and SAR of phenylamino-substituted 5,11-dihydro-dibenzo[a,d]cyclohepten-10-ones and 11H-dibenzo[b,f]oxepin-10-ones as p38 MAP kinase inhibitors” (Bioorg Med Chem Lett, 2010)
